Results on nine molecules are retold here after ChEMBL document CHEMBL1136016, “Synthesis, biological activity, and molecular modeling investigation of new pyrazolo[4,3-e]-1,2,4-triazolo[1,5-c]pyrimidine derivatives as human A(3) adenosine receptor antagonists” (J Med Chem, 2002).

In general, Ki refers to the equilibrium dissociation constant of an inhibitor or competing ligand from its target. A higher Ki goes with weaker binding. Usually IC50 stands for the concentration that inhibits the measured activity by half. Read a low IC50 as inhibition by little substance.

Assay [1] addresses Adenosine receptors; A2b & A3 (Homo sapiens) (UniProt P29275+P0DMS8). The assay can be described thus: Selectivity ratio (h2B/hA3). Format: protein assay.
Assay [2] addresses T1, Adenosine receptor A2a (Homo sapiens, UniProt P29274). The assay can be described thus: Displacement of [3H]SCH-58261 from human Adenosine A2A receptor expressed in CHO cells. Type of assay: cell-based. The gist of the method:
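Membranes from CHO cells expressing the human receptor (50 µg protein) with [3H]SCH58261 and six to eight competitor concentrations. Incubated 60 min at 25 °C. Nonspecific binding was set with NECA.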

Assay [3] deals with T2, Adenosine receptor A3 (Homo sapiens, UniProt P0DMS8).
T2 sequence (P0DMS8 whole entry): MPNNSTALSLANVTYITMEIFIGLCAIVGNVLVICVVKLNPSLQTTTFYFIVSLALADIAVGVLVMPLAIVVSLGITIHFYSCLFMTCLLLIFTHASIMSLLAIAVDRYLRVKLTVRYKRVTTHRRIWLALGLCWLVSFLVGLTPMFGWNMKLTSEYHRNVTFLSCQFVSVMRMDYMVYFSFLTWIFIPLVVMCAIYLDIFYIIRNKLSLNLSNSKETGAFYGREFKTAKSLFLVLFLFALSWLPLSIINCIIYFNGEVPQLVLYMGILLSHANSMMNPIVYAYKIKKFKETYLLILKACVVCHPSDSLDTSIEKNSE
The assay is described as follows: biochemical.

The target in assay [4] is T3, Adenosine receptor A2b (Homo sapiens, UniProt P29275).
T3 sequence (P29275 whole entry): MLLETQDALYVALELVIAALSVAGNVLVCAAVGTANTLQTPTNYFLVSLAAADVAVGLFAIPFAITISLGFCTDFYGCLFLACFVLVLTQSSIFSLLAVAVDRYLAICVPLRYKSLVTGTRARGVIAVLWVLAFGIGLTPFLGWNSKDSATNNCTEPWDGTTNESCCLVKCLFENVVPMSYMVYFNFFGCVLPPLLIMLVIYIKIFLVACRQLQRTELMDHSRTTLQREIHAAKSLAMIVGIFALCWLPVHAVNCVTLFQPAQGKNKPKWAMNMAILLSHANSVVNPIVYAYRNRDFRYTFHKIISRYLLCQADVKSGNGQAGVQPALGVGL
The assay can be described thus: Displacement of [3H]DPCPX from human Adenosine A2B receptor expressed in HEK293 cells (95% confidence limits). Type of assay: cell-based. The gist of the method:
(§1)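 HEK-293 membranes expressing the human receptor were incubated 60 min at 25 °C. Six to eight test concentrations were used. Nonspecific binding was set with NECA. n = 3-6.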
Background: Loss of bound radioactivity is the signal in a displacement assay; it reports binding, not function.

Assay [5] deals with Adenosine receptors; A1 & A3 (Homo sapiens) (UniProt P30542+P0DMS8). The assay is described as follows: Selectivity ratio (hA1/hA3). Format: protein assay.
The target in assay [6] is T4, Adenosine receptor A1 (Homo sapiens, UniProt P30542).
T4 sequence (P30542 whole entry): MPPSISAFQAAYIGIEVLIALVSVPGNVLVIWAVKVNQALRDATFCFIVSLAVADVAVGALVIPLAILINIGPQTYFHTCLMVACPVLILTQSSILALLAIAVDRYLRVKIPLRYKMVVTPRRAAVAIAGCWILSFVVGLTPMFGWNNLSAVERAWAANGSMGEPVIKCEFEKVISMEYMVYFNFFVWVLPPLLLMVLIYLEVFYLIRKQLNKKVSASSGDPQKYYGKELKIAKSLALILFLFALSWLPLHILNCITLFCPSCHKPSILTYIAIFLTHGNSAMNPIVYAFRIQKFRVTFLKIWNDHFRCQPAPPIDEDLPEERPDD
The assay is described as follows: Displacement of [3H]DPCPX from human Adenosine A1 receptor expressed in CHO cells. Type of assay: cell-based. The gist of the method: (§2)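 Human recombinant A1 receptor in CHO cell membranes, resuspended in 50 mM Tris HCl pH 7.4. Displacement run 120 min at 25 °C with 1 nM [3H]DPCPX, 50 µg protein per assay, and at least six to eight test concentrations. Nonspecific binding defined with CHA. Bound and free separated on glass-fiber filters; filter radioactivity counted. n = 3-6.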

The target in assay [7] is T1, Adenosine receptor A2a. The assay is described as follows: Displacement of [3H]SCH-58261 from human Adenosine A2A receptor expressed in HEK293 cells; range 34-50. Format: cell-based.
Assay [8] concerns the target T4, Adenosine receptor A1. The assay can be described thus: Displacement of [3H]DPCPX from human Adenosine A1 receptor expressed in CHO cells; range 294-480. Type of assay: cell-based.
Assay [9] concerns the target T3, Adenosine receptor A2b. The assay can be described thus: Displacement of [3H]DPCPX from human Adenosine A2B receptor expressed in HEK293 cells; range 140-186. Type of assay: cell-based. In short, it runs like this:
(§3)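 Membranes from HEK-293 cells with human recombinant A2B receptor. Incubation 60 min at 25 °C in 50 mM Tris HCl, 10 mM MgCl2, 1 mM EDTA, 0.1 mM benzamidine, pH 7.4, with 2 IU/mL adenosine deaminase and 40 nM [3H]DPCPX. At least six to eight test concentrations. Nonspecific binding defined with NECA. n = 3-6.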

Assay [10] addresses T2, Adenosine receptor A3. The assay can be described thus: biochemical. The source holds these as a separate data set.
In assay [11] the target is T2, Adenosine receptor A3. The assay can be described thus: Inhibition of IB-MECA agonist-mediated cAMP production in membranes of CHO cells expressing human Adenosine A3 receptor. Format: functional, cell-based. The gist of the method:
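Human A3-CHO membranes (in 50 mM Tris HCl, 10 mM MgCl2, 1 mM EDTA, pH 7.4) were preincubated for 10 min at 37 °C with 5 µM GTP, 0.5 mM Ro 20-1724 and 2.0 IU/mL adenosine deaminase. IB-MECA (100 nM) or antagonist was then added with 1 mM ATP and forskolin for 10 min. The reaction was stopped by 2 min boiling. cAMP was measured by [3H]cAMP competitive protein binding using beef adrenal binding protein, 150 min at 4 °C.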

Assay [12] concerns the target T2, Adenosine receptor A3. The assay can be described thus: Displacement of […] from human Adenosine A3 receptor expressed in CHO cells. Format: cell-based. In short, it runs like this:
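Membranes of CHO cells stably expressing human A3 receptor (50 µg protein/assay), incubated in duplicate with 1 nM [3H]MRE3008-F20 in 50 mM Tris HCl, 10 mM MgCl2 (pH 7.4) and six to eight ligand concentrations, 120 min at 4 °C. Nonspecific binding was set with 1 µM MRE3008-F20. Separation was by GF/B filtration and scintillation counting; n = 3-6.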

Assay [13] deals with T3, Adenosine receptor A2b. The assay can be described thus: Displacement of [3H]DPCPX binding at human Adenosine A2B receptor expressed in HEK293 cells. Format: cell-based. The gist of the method:
as §3

Assay [14] deals with T4, Adenosine receptor A1. The assay can be described thus: Displacement of [3H]DPCPX from human Adenosine A1 receptor expressed in CHO cells; range 222-400. Type of assay: cell-based. The gist of the method:
as §2

Assay [15] addresses T3, Adenosine receptor A2b. The assay is described as follows: Displacement of [3H]DPCPX from human Adenosine A2B receptor expressed in HEK293 cells; range 88-165. Type of assay: cell-based. In short, it runs like this:
as §3

The target in assay [16] is T2, Adenosine receptor A3. The assay can be described thus: Displacement of [3H]MRE3008-F20 binding at human Adenosine A3 receptor expressed in HEK cells; range 0.82-1.02. Format: cell-based, HEK293.
For assay [17], the target named is T1, Adenosine receptor A2a. The assay is described as follows: Displacement of [3H]SCH-58261 from human Adenosine A2A receptor expressed in HEK293 cells; […]. Type of assay: cell-based.
Assay [18] addresses T3, Adenosine receptor A2b. The assay can be described thus: Displacement of [3H]-DPCPX from human Adenosine A2B receptor expressed in HEK293 cells; range 107-172. Type of assay: cell-based. In short, it runs like this:
as §1

The target in assay [19] is T1, Adenosine receptor A2a. The assay is described as follows: Displacement of [3H]SCH-58261 from human Adenosine A2A receptor expressed in HEK293 cells; range 36-70. Format: cell-based.
Assay [20] deals with T4, Adenosine receptor A1. The assay can be described thus: Displacement of [3H]DPCPX from human Adenosine A1 receptor expressed in CHO cells; range 253-401. Type of assay: cell-based. The gist of the method: as §2
Assay [21] has as its target T2, Adenosine receptor A3. The assay can be described thus: biochemical. The source holds these as a separate data set.

T1 sequence (P29274 whole entry): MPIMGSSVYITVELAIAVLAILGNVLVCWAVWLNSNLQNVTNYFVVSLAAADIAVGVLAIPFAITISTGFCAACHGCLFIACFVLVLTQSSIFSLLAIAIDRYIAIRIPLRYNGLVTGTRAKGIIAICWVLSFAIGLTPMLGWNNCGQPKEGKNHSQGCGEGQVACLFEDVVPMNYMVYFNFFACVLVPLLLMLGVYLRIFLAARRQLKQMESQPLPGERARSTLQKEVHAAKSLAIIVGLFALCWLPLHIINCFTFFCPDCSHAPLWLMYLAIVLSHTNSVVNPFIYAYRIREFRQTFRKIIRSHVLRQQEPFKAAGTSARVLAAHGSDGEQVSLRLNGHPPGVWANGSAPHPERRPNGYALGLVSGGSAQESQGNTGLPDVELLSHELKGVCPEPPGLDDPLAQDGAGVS

Consider `CCn1cc2c(nc(NC(=O)Cc3ccccc3)n3nc(-c4ccco4)nc23)n1`, for which the Ratio in assay [1] turned out to be 156; in assay [5], 693. The inhibition constant Ki on Adenosine receptor A2a [2] is 335 nM; at Adenosine receptor A3 [3], 1.03 nM; on Adenosine receptor A2b [4], 161 nM; at Adenosine receptor A1 [6] it was 714 nM.

With `CCCn1cc2c(nc(NC(=O)Nc3ccc(F)cc3)n3nc(-c4ccco4)nc23)n1`, the Ki was 42 nM at Adenosine receptor A2a [7], 376 nM on Adenosine receptor A1 [8], 161 nM at Adenosine receptor A2b [9] and 0.29 nM at Adenosine receptor A3 [10]. The Ratio stood at 555 in [1] and 1300 in assay [5].

In the case of `O=C(Nc1cccc(Cl)c1)Nc1nc2ccc(Cl)cc2c2nc(-c3ccco3)nn12`, the figures for the Ratio in assay [1] and in [5] were 157 and 54, respectively.

Consider `COc1ccc(NC(=O)Nc2nc3ccc(Cl)cc3c3nc(-c4ccco4)nn23)cc1`, for which the Ratio in [1] was found to be 158; in [5], 43.

As for `Cn1cc2c(nc(NC(=O)Nc3ccc([N+](=O)[O-])cc3)n3nc(-c4ccco4)nc23)n1`, the figures for the Ratio in assay [1] and in assay [5] were 419 and 2590, respectively. Moreover, the inhibition constant Ki was determined as 695 nM at Adenosine receptor A2a [2], 0.43 nM at Adenosine receptor A3 [12], 180 nM at Adenosine receptor A2b [13] and 1110 nM on Adenosine receptor A1 [6]. The molecule further came in with an IC50 at Adenosine receptor A3 [11] of 5.5 nM.

`CCCCn1cc2c(nc(NC(=O)Nc3ccc(Br)cc3)n3nc(-c4ccco4)nc23)n1`: the Ki was 300 nM at Adenosine receptor A1 [14], 121 nM at Adenosine receptor A2b [15], 0.91 nM on Adenosine receptor A3 [16] and 66 nM on Adenosine receptor A2a [17]. The Ratio in [1] is 133; in [5], 330.

Take `CCCCn1cc2c(nc(NC(=O)Nc3cccc(Cl)c3)n3nc(-c4ccco4)nc23)n1`: the Ratio in assay [1] came to 116; in assay [5], 408.

Turning to `CCn1cc2c(nc(NC(=O)Nc3ccc(OC)cc3)n3nc(-c4ccco4)nc23)n1`, the Ratio in [1] amounted to 408; in assay [5] it was 1710.

As for `CCCCn1cc2c(nc(NC(=O)Nc3ccc(F)cc3)n3nc(-c4ccco4)nc23)n1`, the values for the Ratio in assay [1] and in assay [5] were 170 and 398, respectively. Also, the Ki was 136 nM at Adenosine receptor A2b [18], 50 nM at Adenosine receptor A2a [19], 318 nM at Adenosine receptor A1 [20] and 0.8 nM at Adenosine receptor A3 [21].
